From ChEMBL document CHEMBL1268986, “Inhibition of Bfl-1 with N-aryl maleimides” (Bioorg Med Chem Lett, 2010)
pIC50: −log10 of the molar value.

Experiments:
Bcl-2-related protein A1 [1] = biological target: T1, Bcl-2-related protein A1 (Homo sapiens, UniProt Q16548); assay: Inhibition of N-terminal FITC BH3 peptide binding to GST-tagged Bfl1 by fluorescence polarization assay
T1 sequence (Q16548 whole entry): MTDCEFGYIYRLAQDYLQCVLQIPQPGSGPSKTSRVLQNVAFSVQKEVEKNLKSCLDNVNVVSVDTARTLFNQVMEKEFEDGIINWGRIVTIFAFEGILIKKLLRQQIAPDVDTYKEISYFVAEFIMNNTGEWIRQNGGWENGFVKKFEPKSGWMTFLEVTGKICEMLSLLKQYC
Procedure, shortened: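 Then FITC-Bid BH3 peptide (5.6 nM working solution) was added and incubated 4 h at room temperature. Ten concentrations in 10% DMSO. Fluorescence polarization read at ex 485/em 530 nm. IC50 from sigmoidal dose-response non-linear regression.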

Bcl-2-related protein A1 [2] = biological target: T1, Bcl-2-related protein A1; assay: Inhibition of N-terminal FITC BH3 peptide binding to GST-tagged Bfl1 by time resolved-FRET assay
Procedure, shortened: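 10-point 2-fold dilution series in 10% final DMSO, in duplicate wells. FITC-Bid (5.6 nM) plus Tb-antibody (2.5 nM) was then added and incubated 4 h at room temperature. TR-FRET read at ex 340 nm, signal taken as the 520/490 nm emission ratio.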

pIC50 (Bcl-2-related protein A1 [1]) | pIC50 (Bcl-2-related protein A1 [2]) | SMILES
5.02 | 5.21 | COc1ccccc1N1CCN(C2=C(Cl)C(=O)N(c3ccc(Cl)c(Cl)c3)C2=O)CC1
6.60 | 6.16 | O=C1C(Cl)=C(N2CCN(C/C=C/c3ccccc3)CC2)C(=O)N1c1ccc(Cl)c(Cl)c1
5.77 | 6.00 | CCN1CCN(C2=C(Cl)C(=O)N(c3ccc(Cl)c(Cl)c3)C2=O)CC1
5.31 | 5.39 | O=C1C(Cl)=C(N2CCN(c3ccccc3)CC2)C(=O)N1c1ccc(Cl)c(Cl)c1
4.98 | 5.48 | CCCCN1CCN(C2=C(Cl)C(=O)N(c3ccc(Cl)c(Cl)c3)C2=O)CC1
< 5.00 | 5.08 | COc1ccc(N2CCN(C3=C(Cl)C(=O)N(c4ccc(Cl)c(Cl)c4)C3=O)CC2)cc1
5.92 | 5.30 | COc1cccc(N2CCN(C3=C(Cl)C(=O)N(c4ccc(Cl)c(Cl)c4)C3=O)CC2)c1
< 5.00 | < 5.00 | O=C1C(Cl)=C(N2CCN(c3cccc(C(F)(F)F)c3)CC2)C(=O)N1c1ccc(Cl)c(Cl)c1
6.62 | 6.21 | O=C1C(Cl)=C(N2CCN(CCO)CC2)C(=O)N1c1ccc(Cl)c(Cl)c1
< 4.30 | < 4.30 | O=C1C(Cl)=C(N2CCCC2)C(=O)N1c1ccc(Cl)c(Cl)c1
< 5.00 | 5.08 | Cc1cccc(N2CCN(C3=C(Cl)C(=O)N(c4ccc(Cl)c(Cl)c4)C3=O)CC2)c1
5.62 | 5.89 | O=C1C(Cl)=C(N2CCN(Cc3ccccc3)CC2)C(=O)N1c1ccc(Cl)c(Cl)c1
 | 5.68 | O=C1C(Cl)=C(N2CCN(Cc3ccc4c(c3)OCO4)CC2)C(=O)N1c1ccc(Cl)c(Cl)c1
6.22 | 6.10 | CN1CCN(C2=C(Cl)C(=O)N(c3ccc(Cl)c(Cl)c3)C2=O)CC1
5.48 | 6.00 | CN1CCN(C2=C(Cl)C(=O)N(c3ccccc3Cl)C2=O)CC1

The next lines start with the molecule.

SMILES | pIC50 (Bcl-2-related protein A1 [1]) | pIC50 (Bcl-2-related protein A1 [2])
CC1C(=O)NCCN1C1=C(Cl)C(=O)N(c2ccc(Cl)c(Cl)c2)C1=O (configuration not stated) |  | 5.70
CN1CCN(C2=CC(=O)N(c3ccc(Cl)cc3)C2=O)CC1 | < 5.00 | < 5.00
CN1CCN(C2=C(Cl)C(=O)N(c3cccc(Cl)c3)C2=O)CC1 | 5.68 | 5.92
O=C1C(Cl)=C(NCc2ccccc2)C(=O)N1c1ccc(Cl)c(Cl)c1 | < 4.30 | < 4.30
CN1CCN(C2CC(=O)N(c3ccc(Cl)c(Cl)c3)C2=O)CC1 (configuration not stated) | < 5.00 | < 5.00
CN1CCN(C2=C(Cl)C(=O)N(c3ccncc3Cl)C2=O)CC1 | 4.54 | 4.45
CN(C)C1=C(Cl)C(=O)N(c2ccc(Cl)c(Cl)c2)C1=O | 6.52 | 6.40
Cc1cccc(N2C(=O)C(Cl)=C(N3CCN(C)CC3)C2=O)c1 | 4.90 | 4.97
C[C@H]1CN(C2=C(Cl)C(=O)N(c3ccc(Cl)c(Cl)c3)C2=O)CCN1 | 5.66 | 5.96
O=C1C(Cl)=C(N2CCCCC2)C(=O)N1c1ccc(Cl)c(Cl)c1 | < 4.30 | < 4.30
C[C@@H]1CN(C2=C(Cl)C(=O)N(c3ccc(Cl)c(Cl)c3)C2=O)CCN1 | 6.22 | 6.10
O=C1C(Cl)=C(N2CCN(CCOCCO)CC2)C(=O)N1c1ccc(Cl)c(Cl)c1 | 6.52 | 6.40
O=C1C(Cl)=C(N2CCOCC2)C(=O)N1c1ccc(Cl)c(Cl)c1 | 6.10 | 6.35
CN1CCN(C2=C(Cl)C(=O)N(c3cc(Cl)cc(Cl)c3)C2=O)CC1 | 5.62 | 5.72
CN1CCN(C2=C(Cl)C(=O)N(c3cccc(Cl)c3Cl)C2=O)CC1 |  | 5.59
CN1CCN(C2=C(Cl)C(=O)N(c3cccc([N+](=O)[O-])c3)C2=O)CC1 | 5.17 | 5.41
O=C1C(Cl)=C(NCCO)C(=O)N1c1ccc(Cl)c(Cl)c1 | < 4.30 | < 4.30
CN1CCN(C2=C(Cl)C(=O)N(c3ccc(Cl)cc3Cl)C2=O)CC1 |  | 5.85
